Data reported in ChEMBL document CHEMBL5696444 (Nat Commun, 2017).
Activity calls are given as the source filed them. The calls are words filed in the database; no cut-off is given here.

Legend:
[1] = test system: HCT-116; test: Induction of cell cycle arrest in human HCT-116 cells assessed as G2/M phase at 5 uM incubated for 6 hrs by flow cytometry analysis (Rvb=25.8%); format: functional
[2] = biological target: Dual specificity protein kinase CLK1 (Homo sapiens) (UniProt P49759); test: Inhibition of CLK (unknown origin) in human HCT-116 cells assessed as induction in alternative splicing effect in CDC6-RARA level incubated for 6 hrs by RT-PCR analysis; format: cell-based; settings: dose 0.2-5 µM
Sequence of Dual specificity protein kinase CLK1 (Homo sapiens) (P49759 whole entry, looked up, canonical isoform): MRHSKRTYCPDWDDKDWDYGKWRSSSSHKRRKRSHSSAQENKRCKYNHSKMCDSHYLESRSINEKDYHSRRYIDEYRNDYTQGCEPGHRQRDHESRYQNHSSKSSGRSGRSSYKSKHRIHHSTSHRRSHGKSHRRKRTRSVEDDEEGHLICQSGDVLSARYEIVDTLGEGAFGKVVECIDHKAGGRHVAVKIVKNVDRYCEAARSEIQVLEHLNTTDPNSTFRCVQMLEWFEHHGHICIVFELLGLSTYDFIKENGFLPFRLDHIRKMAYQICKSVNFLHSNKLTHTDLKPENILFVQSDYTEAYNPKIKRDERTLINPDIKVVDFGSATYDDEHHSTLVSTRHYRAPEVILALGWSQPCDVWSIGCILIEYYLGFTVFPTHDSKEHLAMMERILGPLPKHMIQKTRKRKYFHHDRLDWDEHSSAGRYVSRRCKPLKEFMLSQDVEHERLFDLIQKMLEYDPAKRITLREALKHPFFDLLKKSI
Method in brief: (§1)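 Cells exposed to graded T3 concentrations for 6 h (chosen to avoid cytotoxicity), with a DMSO vehicle control. Total RNA was reverse-transcribed with oligo-dT primers. Targeted splice or conjoined-gene products were quantified by real-time qPCR or by targeted next-generation sequencing. Conjoined-gene isoform expression was normalized to a sequenced housekeeping gene.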

[3] = biological target: Dual specificity protein kinase CLK1 (Homo sapiens) (UniProt P49759); test: Inhibition of CLK (unknown origin) in human 184-hTERT cells assessed as induction in alternative splicing effect in CDC6-RARA level incubated for 6 hrs by RT-PCR analysis; format: cell-based; settings: dose 0.2-5 µM; method in brief: as §1
[4] = test system: HCT-116; test: Induction of cell cycle arrest in human HCT-116 cells assessed as G2/M phase at 0.1 uM incubated for 6 hrs by flow cytometry analysis (Rvb=25.8%); format: functional
[5] = test system: HCT-116; test: Induction of apoptosis in human HCT-116 cells assessed as necrosis cells at 0.1 uM incubated for > 6 hrs by annexin V/PI staining based analysis (Rvb=0.55%); format: functional
[6] = biological target: Ephrin type-A receptor 5 (Homo sapiens) (UniProt P54756); test: Inhibition of EPHA5 (unknown origin) at 100 nM in the presence of ATP by Kinome scan method relative to control
[7] = biological target: Casein kinase I isoform delta (Homo sapiens) (UniProt P48730); test: Inhibition of CSNK1D (unknown origin) at 1000 nM in the presence of ATP by Kinome scan method relative to control
Sequence of Casein kinase I isoform delta (Homo sapiens) (P48730 whole entry, looked up, canonical isoform): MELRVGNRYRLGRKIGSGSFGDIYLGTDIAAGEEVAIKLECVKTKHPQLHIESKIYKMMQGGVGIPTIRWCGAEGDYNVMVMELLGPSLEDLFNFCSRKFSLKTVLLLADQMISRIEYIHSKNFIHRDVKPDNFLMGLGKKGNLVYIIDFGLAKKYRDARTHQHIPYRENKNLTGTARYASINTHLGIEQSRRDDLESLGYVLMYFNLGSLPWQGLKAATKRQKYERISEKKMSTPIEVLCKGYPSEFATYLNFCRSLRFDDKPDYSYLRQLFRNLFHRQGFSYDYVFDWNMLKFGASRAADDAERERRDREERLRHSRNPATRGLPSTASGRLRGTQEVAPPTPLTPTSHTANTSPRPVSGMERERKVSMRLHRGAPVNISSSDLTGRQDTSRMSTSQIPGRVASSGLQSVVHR

[8] = biological target: Serine/threonine-protein kinase Chk1 (Homo sapiens) (UniProt O14757); test: Inhibition of CHEK1 (unknown origin) at 100 nM in the presence of ATP by Kinome scan method relative to control
[9] = biological target: Interleukin-1 receptor-associated kinase 4 (Homo sapiens) (UniProt Q9NWZ3); test: Inhibition of IRAK4 (unknown origin) at 100 nM in the presence of ATP by Kinome scan method relative to control
[10] = biological target: Dual specificity protein kinase CLK1 (Homo sapiens) (UniProt P49759); test: Inhibition of CLK (unknown origin) in human HCT-116 cells assessed as decrease in SRSF4 phosphorylation level at 0.5 to 1.0 uM incubated for 6 hrs by immunoblot analysis; format: cell-based; settings: dose 0.5-1 µM
[11] = test system: HCT-116; test: Induction of apoptosis in human HCT-116 cells assessed as late apoptosis at 0.1 uM incubated for > 6 hrs by annexin V/PI staining based analysis (Rvb=6.12%); format: functional
[12] = test system: HCT-116; test: Induction of cell cycle arrest in human HCT-116 cells assessed as G0/G1 phase at 0.1 uM incubated for 24 hrs by flow cytometry analysis (Rvb=35.7%); format: functional
[13] = biological target: Dual specificity protein kinase CLK3 (Homo sapiens) (UniProt P49761); test: Inhibition of CLK3 (unknown origin) at 123 nM in the presence of ATP by Kinome scan method relative to control; settings: time > 6.0 hrs
[14] = test system: HCT-116; test: Induction of apoptosis in human HCT-116 cells assessed as necrosis cells at 1 uM incubated for > 6 hrs by annexin V/PI staining based analysis (Rvb=0.55%); format: functional
[15] = biological target: 3-phosphoinositide-dependent protein kinase 1 (PDPK1) (Homo sapiens) (UniProt O15530); test: Inhibition of PDK1 Direct (unknown origin) at 100 nM in the presence of ATP by Kinome scan method relative to control
Sequence of 3-phosphoinositide-dependent protein kinase 1 (PDPK1) (Homo sapiens) (O15530 whole entry, looked up): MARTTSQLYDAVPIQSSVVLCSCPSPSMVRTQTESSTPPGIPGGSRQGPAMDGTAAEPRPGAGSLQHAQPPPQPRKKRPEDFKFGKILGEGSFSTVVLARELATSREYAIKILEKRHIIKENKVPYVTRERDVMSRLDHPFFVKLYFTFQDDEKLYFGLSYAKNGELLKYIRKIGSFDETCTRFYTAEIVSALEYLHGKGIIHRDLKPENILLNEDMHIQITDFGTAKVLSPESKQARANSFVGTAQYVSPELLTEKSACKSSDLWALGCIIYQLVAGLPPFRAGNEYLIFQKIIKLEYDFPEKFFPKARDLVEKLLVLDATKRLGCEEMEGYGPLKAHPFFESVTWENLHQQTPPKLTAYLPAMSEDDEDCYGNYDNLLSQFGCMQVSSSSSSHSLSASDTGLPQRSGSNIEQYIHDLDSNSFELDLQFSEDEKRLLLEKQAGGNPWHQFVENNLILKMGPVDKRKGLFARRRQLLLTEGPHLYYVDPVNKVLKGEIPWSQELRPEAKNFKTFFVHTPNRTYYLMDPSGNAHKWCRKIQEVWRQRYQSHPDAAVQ

[16] = biological target: Serine/threonine-protein kinase Nek1 (Homo sapiens) (UniProt Q96PY6); test: Inhibition of NEK1 (unknown origin) at 1000 nM in the presence of ATP by Kinome scan method relative to control
Sequence of Serine/threonine-protein kinase Nek1 (Homo sapiens) (Q96PY6 whole entry): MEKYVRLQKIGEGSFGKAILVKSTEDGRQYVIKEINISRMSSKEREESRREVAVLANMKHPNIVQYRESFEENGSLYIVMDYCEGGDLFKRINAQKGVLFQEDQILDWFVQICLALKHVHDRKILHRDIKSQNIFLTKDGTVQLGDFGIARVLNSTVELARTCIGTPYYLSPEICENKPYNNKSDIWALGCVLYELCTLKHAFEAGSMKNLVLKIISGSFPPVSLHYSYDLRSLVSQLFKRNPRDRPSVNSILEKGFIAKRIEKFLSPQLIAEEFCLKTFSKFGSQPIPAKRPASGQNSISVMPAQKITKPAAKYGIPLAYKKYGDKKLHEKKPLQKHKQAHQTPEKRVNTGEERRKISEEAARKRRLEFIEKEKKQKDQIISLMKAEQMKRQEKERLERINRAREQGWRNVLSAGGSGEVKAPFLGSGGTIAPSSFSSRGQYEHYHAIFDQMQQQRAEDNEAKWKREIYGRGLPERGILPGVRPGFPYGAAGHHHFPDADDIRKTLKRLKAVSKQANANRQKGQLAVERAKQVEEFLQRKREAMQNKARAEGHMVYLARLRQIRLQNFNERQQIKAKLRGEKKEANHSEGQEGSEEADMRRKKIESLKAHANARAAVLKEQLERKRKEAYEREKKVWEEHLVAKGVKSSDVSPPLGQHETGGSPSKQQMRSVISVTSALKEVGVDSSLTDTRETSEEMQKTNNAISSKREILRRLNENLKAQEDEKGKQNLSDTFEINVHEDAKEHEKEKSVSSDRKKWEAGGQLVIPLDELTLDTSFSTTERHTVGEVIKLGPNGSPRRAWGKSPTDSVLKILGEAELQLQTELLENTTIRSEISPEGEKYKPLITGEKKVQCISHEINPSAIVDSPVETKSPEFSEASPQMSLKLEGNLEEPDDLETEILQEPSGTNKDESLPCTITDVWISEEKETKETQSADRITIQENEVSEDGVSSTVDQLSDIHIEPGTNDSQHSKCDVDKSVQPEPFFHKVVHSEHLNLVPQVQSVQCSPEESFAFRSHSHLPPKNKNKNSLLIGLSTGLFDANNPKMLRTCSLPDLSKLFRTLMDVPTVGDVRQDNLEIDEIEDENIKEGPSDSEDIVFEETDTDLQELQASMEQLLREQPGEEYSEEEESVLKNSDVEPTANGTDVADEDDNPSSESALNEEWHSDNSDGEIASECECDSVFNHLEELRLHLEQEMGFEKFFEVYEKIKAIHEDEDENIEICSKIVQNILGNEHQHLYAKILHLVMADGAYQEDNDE

[17] = biological target: Cyclin-dependent kinase 1/cyclin B1 (Homo sapiens) (UniProt P06493+P14635); test: Inhibition of CDK1/cyclin B (unknown origin) at 1000 nM in the presence of ATP by Kinome scan method relative to control; format: protein-complex assay
Sequence of Cyclin-dependent kinase 1/cyclin B1 (Homo sapiens) (P06493 whole entry, looked up): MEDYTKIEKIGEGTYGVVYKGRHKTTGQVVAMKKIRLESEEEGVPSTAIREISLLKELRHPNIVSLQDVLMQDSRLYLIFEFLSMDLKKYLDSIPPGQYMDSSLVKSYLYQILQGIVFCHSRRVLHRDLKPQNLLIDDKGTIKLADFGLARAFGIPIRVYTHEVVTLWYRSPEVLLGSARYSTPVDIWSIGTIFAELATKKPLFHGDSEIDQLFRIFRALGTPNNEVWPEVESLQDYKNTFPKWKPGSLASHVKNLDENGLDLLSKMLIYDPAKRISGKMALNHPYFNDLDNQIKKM
Sequence of Cyclin-dependent kinase 1/cyclin B1 (Homo sapiens) (P14635 whole entry, looked up): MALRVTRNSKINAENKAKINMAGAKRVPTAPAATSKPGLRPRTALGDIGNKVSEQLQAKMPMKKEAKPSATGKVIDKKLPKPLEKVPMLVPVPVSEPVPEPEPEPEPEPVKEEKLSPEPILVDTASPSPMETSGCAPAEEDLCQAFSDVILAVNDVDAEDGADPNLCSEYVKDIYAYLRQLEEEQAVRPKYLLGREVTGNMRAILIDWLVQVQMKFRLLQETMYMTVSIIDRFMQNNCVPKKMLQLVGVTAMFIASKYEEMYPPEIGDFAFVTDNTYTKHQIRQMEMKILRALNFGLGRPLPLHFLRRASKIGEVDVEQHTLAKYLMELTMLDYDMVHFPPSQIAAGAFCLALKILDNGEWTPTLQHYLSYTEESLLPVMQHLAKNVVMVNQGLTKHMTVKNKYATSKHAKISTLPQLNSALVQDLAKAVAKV

[18] = test system: HCT-116; test: Induction of apoptosis in human HCT-116 cells assessed as viable cells at 0.5 uM incubated for > 6 hrs by annexin V/PI staining based analysis (Rvb=90.04%); format: functional; settings: read-out: Activity
[19] = test system: HCT-116; test: Induction of apoptosis in human HCT-116 cells assessed as viable cells at 0.1 uM incubated for > 6 hrs by annexin V/PI staining based analysis (Rvb=90.04%); format: functional; settings: read-out: Activity
[20] = test system: HCT-116; test: Induction of cell cycle arrest in human HCT-116 cells assessed as S phase at 10 uM incubated for 24 hrs by flow cytometry analysis (Rvb=46.4%); format: functional
[21] = biological target: Dual specificity protein kinase CLK2 (Homo sapiens, UniProt P49760); test: Inhibition of N-terminal FLAG-tagged human CLK2 at 1110 nM in the presence of ATP by Kinome scan method relative to control
[22] = test system: HCT-116; test: Induction of apoptosis in human HCT-116 cells assessed as late apoptosis at 5 uM incubated for > 6 hrs by annexin V/PI staining based analysis (Rvb=6.12%); format: functional
[23] = biological target: Angiopoietin-1 receptor (Homo sapiens) (UniProt Q02763); test: Inhibition of TEK (unknown origin) at 1000 nM in the presence of ATP by Kinome scan method relative to control
[24] = biological target: Dual specificity tyrosine-phosphorylation-regulated kinase 1A (Homo sapiens, UniProt Q13627); test: Inhibition of DYRK1A (unknown origin) at 123 nM in the presence of ATP by Kinome scan method relative to control; settings: time > 6.0 hrs
[25] = biological target: Dual specificity mitogen-activated protein kinase kinase 1 (Homo sapiens) (UniProt Q02750); test: Inhibition of MAP2K1 (unknown origin) at 100 nM in the presence of ATP by Kinome scan method relative to control
[26] = biological target: Mitogen-activated protein kinase 9 (Homo sapiens) (UniProt P45984); test: Inhibition of MAPK9 (unknown origin) at 1000 nM in the presence of ATP by Kinome scan method relative to control
[27] = biological target: Dual specificity tyrosine-phosphorylation-regulated kinase 1B (Homo sapiens, UniProt Q9Y463); test: Inhibition of DYRK1B (unknown origin) at 1110 nM in the presence of ATP by Kinome scan method relative to control; settings: time > 6.0 hrs
Sequence of Dual specificity tyrosine-phosphorylation-regulated kinase 1B (Q9Y463 whole entry, looked up): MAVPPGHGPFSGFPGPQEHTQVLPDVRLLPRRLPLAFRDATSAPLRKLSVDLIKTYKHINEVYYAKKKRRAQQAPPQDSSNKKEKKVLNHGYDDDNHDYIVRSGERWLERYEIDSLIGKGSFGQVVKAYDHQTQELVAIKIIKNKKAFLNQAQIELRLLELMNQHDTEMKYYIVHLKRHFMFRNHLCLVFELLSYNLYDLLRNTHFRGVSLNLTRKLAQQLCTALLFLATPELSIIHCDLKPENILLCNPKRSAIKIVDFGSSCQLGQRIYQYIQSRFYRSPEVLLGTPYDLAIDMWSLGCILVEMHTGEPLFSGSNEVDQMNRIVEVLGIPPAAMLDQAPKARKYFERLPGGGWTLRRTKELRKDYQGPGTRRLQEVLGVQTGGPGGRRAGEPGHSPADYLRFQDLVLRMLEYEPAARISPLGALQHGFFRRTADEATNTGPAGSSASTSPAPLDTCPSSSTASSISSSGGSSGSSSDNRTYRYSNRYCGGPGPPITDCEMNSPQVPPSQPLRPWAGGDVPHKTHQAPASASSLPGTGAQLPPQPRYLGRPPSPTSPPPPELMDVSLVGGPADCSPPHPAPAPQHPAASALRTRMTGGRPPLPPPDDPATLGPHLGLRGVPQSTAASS

[28] = biological target: Dual specificity protein kinase CLK1 (Homo sapiens) (UniProt P49759); test: Inhibition of CLK1 (unknown origin) at 1110 nM in the presence of ATP by Kinome scan method relative to control; settings: time > 6.0 hrs
[29] = test system: HCT-116; test: Induction of apoptosis in human HCT-116 cells assessed as early apoptosis at 0.5 uM incubated for > 6 hrs by annexin V/PI staining based analysis (Rvb=3.29%); format: functional
[30] = biological target: Casein kinase I isoform alpha (Homo sapiens) (UniProt P48729); test: Inhibition of CSNK1A1 (unknown origin) at 100 nM in the presence of ATP by Kinome scan method relative to control
Sequence of Casein kinase I isoform alpha (Homo sapiens) (P48729 2-337 limits assumed): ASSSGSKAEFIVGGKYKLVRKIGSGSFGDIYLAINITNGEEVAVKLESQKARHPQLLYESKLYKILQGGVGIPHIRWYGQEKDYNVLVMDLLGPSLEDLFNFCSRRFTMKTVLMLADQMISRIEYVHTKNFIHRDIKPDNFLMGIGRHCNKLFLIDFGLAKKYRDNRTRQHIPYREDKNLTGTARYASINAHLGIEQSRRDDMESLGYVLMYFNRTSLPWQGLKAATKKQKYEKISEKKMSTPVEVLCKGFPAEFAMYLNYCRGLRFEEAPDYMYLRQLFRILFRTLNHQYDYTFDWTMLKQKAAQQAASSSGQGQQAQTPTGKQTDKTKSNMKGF

[31] = biological target: Aurora kinase A (Homo sapiens) (UniProt O14965); test: Inhibition of AURKA (unknown origin) at 1000 nM in the presence of ATP by Kinome scan method relative to control
Sequence of Aurora kinase A (Homo sapiens) (O14965 whole entry): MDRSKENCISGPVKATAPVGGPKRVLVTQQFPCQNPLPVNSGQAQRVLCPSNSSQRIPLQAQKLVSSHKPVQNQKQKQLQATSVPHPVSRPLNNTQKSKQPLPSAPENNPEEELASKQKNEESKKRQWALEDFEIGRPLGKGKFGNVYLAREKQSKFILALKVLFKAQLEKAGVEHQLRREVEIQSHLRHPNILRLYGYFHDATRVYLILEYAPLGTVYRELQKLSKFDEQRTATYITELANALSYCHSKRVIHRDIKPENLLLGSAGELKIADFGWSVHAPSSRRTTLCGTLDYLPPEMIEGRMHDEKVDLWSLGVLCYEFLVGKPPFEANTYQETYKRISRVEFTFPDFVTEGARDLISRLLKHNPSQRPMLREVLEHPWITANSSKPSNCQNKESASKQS

- inhibition [2]: Dose-Dependent Effect
- inhibition [3]: Dose-Dependent Effect
- inhibition [6]: -6%
- inhibition [7]: 4%
- inhibition [8]: 10%
- inhibition [9]: 25%
- inhibition [10]: Active
- inhibition [13]: 38%
- inhibition [15]: -1%
- inhibition [16]: 25%
- inhibition [17]: 7%
- inhibition [21]: 100%
- inhibition [23]: 0%
- inhibition [24]: 74%
- inhibition [25]: 12%
- inhibition [26]: -1%
- inhibition [27]: 94%
- inhibition [28]: 99%
- inhibition [30]: -4%
- inhibition [31]: 9%
SMILES: CN1CCN(C(=O)C(C)(C)c2ccc(C(=O)Nc3cn4cc(-c5ccncc5)ccc4n3)cc2)CC1 [T3-CLK]
- Activity [1]: 34.5%
- Activity [4]: 30.5%
- Activity [5]: 0.75%
- Activity [11]: 8.29%
- Activity [12]: 38.7%
- Activity [14]: 0.73%
- viability at 0.5 µM [18]: 89.4%
- viability at 0.1 µM [19]: 87.8%
- Activity [20]: 41%
- Activity [22]: 8.23%
- Activity [29]: 3.04%
